Values after ≈ are worked out from the molar mass of the structure shown. Active and inactive are the calls of the source. No cut-off for these calls is given here.

Drawing on ChEMBL document CHEMBL1921710, “Anti-staphylococcal activity and β-lactam resistance attenuating capacity of structural analogues of (-)-epicatechin gallate” (2011), this text covers MIC and Activity for eight compounds.

Assay [1] has as its system Staphylococcus aureus. Nature of the assay: Antistaphylococcal activity against epidemic Staphylococcus aureus isolate 16 by CLSI broth microplate assay. Format: functional. Put shortly:
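MIC against MRSA clinical isolate EMRSA-16, measured by CLSI broth microplate dilution. Compounds were dissolved in 60% v/v EtOH, then diluted into broth.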

Assay [2] relates to Staphylococcus aureus. Put plainly: Potentiation of oxacillin-induced antistaphylococcal activity against epidemic Staphylococcus aureus isolate 16 at 12.5 ug/mL by CLSI broth microplate assay. The format is functional, organism-based. Put shortly: (§1)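 Oxacillin MIC against EMRSA-16 with the analogue held at a fixed concentration. Run in 96-well trays with about 10^4 CFU in 100 μl Mueller–Hinton broth containing 2% w/v NaCl. Compounds were dissolved in 60% v/v EtOH before dilution into broth.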

The test system of assay [3] is Staphylococcus aureus. Nature of the assay: Potentiation of oxacillin-induced antistaphylococcal activity against epidemic Staphylococcus aureus isolate 16 at 6.25 ug/mL by CLSI broth microplate assay. Format: functional, organism-based. Put shortly: as §1

Turning to `O=C(O[C@@H]1Cc2c(O)cc(O)cc2O[C@@H]1c1cc(O)cc(O)c1)c1cc(O)c(O)c(O)c1`, the lowest concentration to inhibit growth with Staphylococcus aureus [1] (MIC) was 128 µg/mL (≈ 289 µM). For the same compound, in the assay with Staphylococcus aureus [2], the result was Active.

For the compound `Cc1onc(-c2ccccc2)c1C(=O)N[C@@H]1C(=O)N2[C@@H]1SC(C)(C)[C@@H]2C(=O)O` [OXACILLIN], it took 512 µg/mL (≈ 1280 µM) to inhibit growth against Staphylococcus aureus [1] (MIC).

`O=C(O[C@@H]1Cc2c(O)cc(O)cc2O[C@@H]1c1cccc(O)c1)c1cc(O)c(O)c(O)c1`: the MIC (usually the lowest concentration found to suppress growth) with Staphylococcus aureus [1] is 128 µg/mL (≈ 300 µM). Also, the result in the assay with Staphylococcus aureus [2] was Active.

In the assay on Staphylococcus aureus [1], `O=C(O[C@@H]1Cc2ccccc2O[C@@H]1c1ccccc1)c1cc(O)c(O)c(O)c1` returned an MIC of 16 µg/mL (≈ 42.3 µM). The outcome in the assay on Staphylococcus aureus [3] and in the assay on Staphylococcus aureus [2] was Active.

In turn, `O=C(O[C@@H]1Cc2c(O)cc(O)cc2O[C@@H]1c1ccccc1)c1cc(O)c(O)c(O)c1` registered an MIC against Staphylococcus aureus [1] of 64 µg/mL (≈ 156 µM). The result in the assay on Staphylococcus aureus [3] and in the assay with Staphylococcus aureus [2] was Active.

On to `O=C(O[C@@H]1Cc2c(O)cc(O)cc2O[C@@H]1c1ccc(O)c(O)c1)c1cc(O)c(O)c(O)c1` [EPICATECHIN GALLATE], for which the lowest concentration to inhibit growth in the assay with Staphylococcus aureus [1] (MIC) was 128 µg/mL (≈ 289 µM). Besides, in the assay on Staphylococcus aureus [2], the outcome was Active.

`O=C(O[C@@H]1Cc2ccccc2O[C@H]1c1ccccc1)c1cc(O)c(O)c(O)c1`: the MIC in the assay with Staphylococcus aureus [1] amounted to 16 µg/mL (≈ 42.3 µM). In addition, the result in the assay on Staphylococcus aureus [3] and in the assay on Staphylococcus aureus [2] was Active.

Regarding `O=C(N[C@@H]1Cc2c(O)cc(O)cc2O[C@@H]1c1ccc(O)c(O)c1)c1cc(O)c(O)c(O)c1`, the result with Staphylococcus aureus [2] was Active.
